High-throughput results (PubChem)
An excerpt weighted towards active compounds, which were near 3% of everything screened.
PfGluPho inh: PfG6PD (Plasmodium falciparum) enzyme inhibition; actives 0.78% (n = 350,000); PfGluPho enzyme, NADPH resazurin-diaphorase fluorescence; inhibition, % at 20 µM;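 active = inhibition reaching at least a set limit at 20 µM in the primary screen, cut at about 59% in these data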
ABHD5 PLIN5 PPI: inhibitors of human ABHD5-perilipin-5 interaction. Q00G26+Q8WTS1. Split G. princeps luciferase complementation, luminescence, 4 h. inhibition, % at 4 µM. actives 0.78% (n = 360,000);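 active = inhibition above the mean inhibition across every tested compound plus 3 SD, cut at about 22% in these data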
B2AR ag: agonists of human beta-2 adrenergic receptor inducing internalization. actives 0.43% (n = 340,000). P07550. response, % (test concentration not listed). Am2.2-beta2AR cells, FAP receptor internalization, flow cytometry;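 active = response above a set limit, near 3 SD of response in nonfluorescent compounds, cut at about 42% in these data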
MC4R barr agon: human MC4R agonism via beta-arrestin | P32245 | U2OS MC4R beta-arrestin complementation, luminescence; percent of melanotan II response, DMSO zero | activation, % at 8.9 µM | actives 0.98% (n = 360,000);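 active = activation above a per-plate cutoff, the mean activation of sample wells on that plate plus 3 SD, cut at about 8% in these data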
Target sequence (P32245 whole entry, looked up): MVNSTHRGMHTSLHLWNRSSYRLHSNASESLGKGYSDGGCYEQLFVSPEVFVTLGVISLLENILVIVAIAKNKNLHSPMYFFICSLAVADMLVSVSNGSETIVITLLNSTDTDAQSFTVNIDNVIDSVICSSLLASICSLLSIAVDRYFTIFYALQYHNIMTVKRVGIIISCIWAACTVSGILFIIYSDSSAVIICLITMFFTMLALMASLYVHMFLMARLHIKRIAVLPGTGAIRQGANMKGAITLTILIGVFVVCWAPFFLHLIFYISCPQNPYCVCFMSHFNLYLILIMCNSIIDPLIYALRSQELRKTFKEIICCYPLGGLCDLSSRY
MC4R antag cAMP: antagonists of human melanocortin 4 receptor (MC4R); MC4R-expressing cells, MTII-stimulated cAMP, LANCE TR-FRET; inhibition, % at 6.5 µM; actives 0.48% (n = 360,000);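 active = inhibition above its plate's cutoff, the mean of tested wells on that plate plus 3 SD, cut at about 29% in these data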
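material = U2OS cells stably expressing human melanocortin 4 receptor (MC4R) | also added = Melanotan II challenge | dosing = single nominal compound dose of 6.5 µM | detection = TR-FRET with Eu-cAMP and labeled anti-cAMP, 671 nm | replication = singlicate | timing = compound 30 min, challenge 1 h, detection 1 h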
B2AR ag CP1: agonists of human beta-2 adrenergic receptor. shares compounds with B2AR ag. Am2.2-beta2AR cells, FAP surface receptor, flow cytometry; hits give low values. percent response (surface receptor), % at 10 µM. actives 25% (n = 1,100);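 active = surface receptor percent response at or below 58%, roughly 3 SD from nonfluorescent compounds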
FAP fluor counter: counter-screen for beta-2AR agonists: fluorescence in Am2.2 cells; 1,100 tested, under 10 active; calls only at 10 µM; FAP fluorogen flow cytometry, fluorescence counterscreen; hits give low values; AID 588765; shares compounds with B2AR ag;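 active = percent response below a set limit in fluorescence channel 1 and below 50% in channel 8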
Of the large screens only hits and unclear results are named; the others gave an inactive call (follow-up assays come after a bar, where shown).

CCOC(=O)CSc1ccc(-c2nc3ccccc3[nH]2)cn1	B2AR ag 45.5 | B2AR ag CP1 inactive | FAP fluor counter inactive
NC(=S)N/N=C/c1ccccc1OC(=O)c1cc2ccccc2oc1=O	none | B2AR ag CP1 inactive | FAP fluor counter inactive
C#CCOCCOCCOCCNc1nc(N2CCN(C(=O)CCCCCCCCCCNC(=O)Cn3cc(CCCCCN)nn3)CC2)nc(N2CCN(C(=O)CCCCCCCCCCNC(=O)[C@@H](CCC(=O)O)n3cc(CCCCCN)nn3)CC2)n1	none
Cc1ccc(Cn2nc(C)c(C(=O)NCC(c3cccs3)N3CCOCC3)c2Cl)cc1 (centres undefined)	none
Cc1cc(N2CCN(c3ccc([N+](=O)[O-])c4cccnc34)CC2)c2ccccc2n1	B2AR ag 95.0 | B2AR ag CP1 inactive | FAP fluor counter inactive
COc1ccc(-c2nn(-c3ccccc3)cc2C(=O)Nc2nccs2)cc1	B2AR ag 42.9 | B2AR ag CP1 inactive | FAP fluor counter inactive
COc1ccc(CNC(=O)c2c(C)oc3c2C(=O)c2ccccc2C3=O)cc1	none
Cc1ccc(-n2nc3ccc(NC(=O)c4ccco4)cc3n2)cc1	none
Cc1noc(C)c1COC(=O)c1csc2c1CCCC2	none
C=CCc1cccc(/C=N/NC(=O)CCC(=O)Nc2ccc(C)cc2)c1O	none
O=C(CSc1nc2ccccc2c(=O)n1-c1ccc(F)cc1F)c1c[nH]c2ccccc12	B2AR ag 45.1 | B2AR ag CP1 inactive | FAP fluor counter inactive
CC(=O)c1cccc(NC(=O)COc2ccc(S(=O)(=O)N3CCCCC3)cc2)c1	none | B2AR ag CP1 inactive | FAP fluor counter inactive
Cc1cc(C(=O)OC(C)C(=O)Nc2nc(-c3ccccc3)cs2)c(C)o1 (centres undefined)	none
CCOC(=O)c1ccc(S(=O)(=O)N2CCN(C3CC(=O)N(c4ccc(OC)cc4)C3=O)CC2)cc1 (centres undefined)	B2AR ag 52.3 | B2AR ag CP1 inactive | FAP fluor counter inactive
Cc1nn(Cc2ccccc2)c(C)c1C(=O)NCC(c1cccs1)N1CCOCC1 (centres undefined)	B2AR ag 62.9 | B2AR ag CP1 inactive | FAP fluor counter inactive
Cc1ccc(SCC(=O)Nc2ccc(-c3nc4ccccc4[nH]3)cc2)cc1	B2AR ag 106.9, MC4R barr agon 8.3 | B2AR ag CP1 16.5 | FAP fluor counter inactive
CC[C@]12c3[nH]c4cc(-c5ccco5)ccc4c3CCN1C(=O)[C@@H](CC(=O)NCc1ccc(OC)c(OC)c1)C[C@@H]2C(=O)N1CCN(C(=O)C2CC2)CC1	none
CN(Cc1ccccc1F)c1nc(-c2cccnc2)nc2ccccc12	B2AR ag 79.7 | B2AR ag CP1 52.8 | FAP fluor counter inactive
CNC(=O)C[C@@H]1C(=O)N(CCc2ccccc2)CC1(C)C	none (no result: B2AR ag)
CC1CCN(CC(=O)Nc2ccc(C(=O)N3CCCCC3)cc2)CC1	none
CCOC(=O)Cn1c(COc2ccccc2OC)[n+](C)c2ccccc21	none
COc1cc2c(cc1OC)C(c1ccc(-c3ccccc3Cl)o1)=NCC2	none
CCN(CC)C(=O)CSc1nc(-c2ccccc2)cc(=O)[nH]1	none | B2AR ag CP1 inactive | FAP fluor counter inactive
Cc1ccc2nc(-c3ccccc3)c(Cc3cccc(F)c3)n2c1	none (no result: PfGluPho inh, B2AR ag, MC4R barr agon, MC4R antag cAMP)
CCc1nnc(NC(=O)c2ccc(Cl)c(S(=O)(=O)N3CCc4ccccc43)c2)s1	none
COc1ccccc1CCC(=O)Nc1cccc(S(=O)(=O)N2CCCCCC2)c1	B2AR ag 54.0 | B2AR ag CP1 10.2 | FAP fluor counter inactive
COc1ccc(OC)c(S(=O)(=O)N(C)CC(=O)N2CCN(c3ccccc3F)CC2)c1	none | B2AR ag CP1 inactive | FAP fluor counter inactive
CCN1/C(=C2\SC(=S)N(Cc3ccccc3)C2=O)Sc2ccccc21	none
O=C(NC(=S)Nc1ccc(NC(=O)c2ccco2)cc1)c1ccccc1	none
COc1ccccc1C(=O)Nc1ccnn1C1CCN(Cc2ncc[nH]2)CC1	none
O=C(O)c1cnn(-c2nc(-c3cccc(F)c3)cs2)c1C(F)(F)F	none
C[C@@H]1CCC(=O)N(CC[C@H](Oc2ccccc2)c2ccccc2)CC1	none
CCOc1ccc(CN(C)c2nc(-c3cccnc3)nc3ccccc23)cc1OC	none | B2AR ag CP1 inactive | FAP fluor counter inactive
CCN(CC)c1ccc(-c2nn3c(-c4ccccc4OC)nnc3s2)cc1	B2AR ag 42.1 | B2AR ag CP1 inactive | FAP fluor counter inactive
CCC(=O)Nc1sc2c(c1C#N)CCCCC2	none
Cc1ccc(C(C)(C)C)cc1S(=O)(=O)Nc1cccc(C(=O)N2CCN(c3ccccn3)CC2)c1	none
Cc1nc2cc(N3CCOCC3)c(NC(=O)C3CC3)cc2c(=O)n1Cc1ccccc1	B2AR ag 49.4 | B2AR ag CP1 inactive | FAP fluor counter inactive
CCn1c(=S)[nH]c2scc(-c3cccs3)c2c1=O	none
Cc1ccc(NC(=O)CSc2ccccc2NC(=O)c2ccccc2Cl)cc1Cl	none
COc1cc2c(cc1OC)C(c1ccc(-c3cc(Cl)ccc3Cl)o1)=NCC2	none | B2AR ag CP1 inactive | FAP fluor counter inactive
Cc1cc(C)c(C)c(S(=O)(=O)NCc2ccc(C(=O)N3CCN(C)CC3)cc2)c1C	none
Cc1ccccc1NC(=O)Cn1nnc(-c2ccc(N3CCOCC3)cc2)n1	none
Cc1cc(C)n(C(=O)CCCC(=O)n2nc(C)cc2C)n1	B2AR ag 54.1 | B2AR ag CP1 inactive | FAP fluor counter inactive
CCc1cccc2c1NC1(CCCC1)CC2C (centres undefined)	none | B2AR ag CP1 inactive | FAP fluor counter inactive
Cc1ccc(S(=O)(=O)Nc2cccc3cccnc23)cc1	B2AR ag 44.9 | B2AR ag CP1 inactive | FAP fluor counter inactive
COc1ccc(N2C(=O)CC(N3CCN(S(=O)(=O)c4ccc(Cl)cc4)CC3)C2=O)cc1 (centres undefined)	none
CCOC(=O)c1ccc(NC(=O)Cn2nnc(-c3ccccc3)n2)cc1	B2AR ag 64.5 | B2AR ag CP1 1.2 | FAP fluor counter inactive
CN1C(=O)[C@H]2[C@@H](c3ccc(C(F)(F)F)cc3)N[C@]3(CCCN(Cc4ccc(F)cc4)C3=O)[C@H]2C1=O	none (no result: B2AR ag)
CC(=O)N(CC#CCN(C(C)=O)c1ccccc1)c1ccccc1	none (no result: B2AR ag)
CC(=O)Nc1ccc(NC(=S)NC(=O)/C=C/c2ccco2)cc1	none
Cc1nn(C)c(C)c1NC(=O)c1cc2nc(-c3ccco3)cc(C(F)(F)F)n2n1	none
C[C@H](NCCc1ccc(O)cc1)[C@H](O)c1ccc(O)cc1	none | B2AR ag CP1 inactive | FAP fluor counter inactive
O=C(c1ccc(-c2ccc([N+](=O)[O-])cc2)o1)N1CCCCC1	none
CNc1c(NS(=O)(=O)c2cc(OC)ccc2OC)c(=O)oc2ccccc12	none
COc1ccccc1C(=O)Nc1cccc2c1CCCC2	none
CC1CC(=O)c2cc(-c3ccccc3)oc2C1 (centres undefined)	none (no result: B2AR ag)
CC(=O)c1c(C)oc2ccc(N(C(C)=O)S(=O)(=O)c3ccc(Cl)c([N+](=O)[O-])c3)cc12	none
